Active and inactive are the calls of the source. No cut-off for these calls is given here.
Experiments:
[1] = test system: Raji; assay: Growth inhibition against human Raji cells assessed as cell viability at 10 uM preincubated with N-acetyl-L-cysteine for 30 mins measured after 48 hrs by trypan blue based microscopic analysis; format: functional
Procedure, shortened: (§1)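 Cells preincubated 30 min at 37 °C with 10 mM NAC, then seeded (Raji 1 × 10^5, HL60 5 × 10^4 cells/mL) and treated with 10 μM EGCG for 48 h. Viable cells were counted after trypan blue exclusion by hemacytometer. Growth rate = viable treated/viable untreated cells. Means ± SD of more than three experiments in triplicate wells.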

[2] = test system: HL-60; assay: Induction of 67 kDa laminin receptor expression in human HL60 cells after 24 hrs by flow cytometry analysis; format: functional, cell-based
Procedure, shortened: (§2)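 Untreated cells seeded at 1 × 10^5 cells/mL and grown 24 h. Harvested cells labelled with mouse anti-67 LR IgM in 0.5% BSA/PBS for 1 h on ice, then anti-mouse IgM-FITC for 30 min at 4 °C in the dark. Read by flow cytometry.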

[3] = test system: K562; assay: Induction of intracellular reactive oxygen species production in human K562 cells at 10 uM after 1 to 3 hrs by flow cytometry; format: functional, cell-based
Procedure, shortened: (§3)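 Cells treated with 10 μM EGCG for 1 and 3 h. Then 1 × 10^5 cells stained with 5 μM H2-DCFDA for 25 min at 37 °C, washed and resuspended in PBS. Oxidised-probe fluorescence read by flow cytometry. Means ± SD of more than three separate experiments.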

[4] = test system: Raji; assay: Cell cycle arrest in human Raji cells by assessed as accumulation at subG1 phase at 10 uM using propidium iodide staining by flow cytometry in presence of superoxide dismutase and catalase; format: functional
Procedure, shortened: (§4)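 Cells treated with 10 μM EGCG for 48 h, with or without SOD (5 U/mL) plus catalase (30 U/mL) in the medium. Harvested cells permeabilised in PBS with 0.1% Triton X-100 for 5 min on ice, stained with propidium iodide (50 μg/mL), and analysed by flow cytometry for sub-G1 fraction.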

[5] = test system: HL-60; assay: Growth inhibition against human HL60 cells assessed as cell viability at 10 uM after 48 hrs by trypan blue based microscopic analysis in presence of catalase; format: functional
Procedure, shortened: (§5)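 Raji cells were seeded at 1 × 10^5 cells/mL and HL60 at 5 × 10^4 cells/mL. Medium held SOD (5 U/mL), catalase (30 U/mL) or both, plus 10 μM EGCG, for 48 h. Viable cells counted after trypan blue by hemacytometer; growth rate relative to untreated. Means ± SD of more than three experiments in triplicate wells.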

[6] = test system: HL-60; assay: Induction of intracellular reactive oxygen species production in human HL60 cells at 10 uM after 1 to 3 hrs by flow cytometry; format: functional, cell-based; procedure, shortened: as §3
[7] = test system: Raji; assay: Induction of apoptosis in human Raji cells assessed as late apoptotic or secondary necrotic cells at 10 uM after 12 hrs by measuring phosphatidylserine translocation using annexin V-FITC/propidium iodide staining by FACS (reference value: 2.2 %); format: functional
[8] = test system: Raji; assay: Induction of apoptosis in human Raji cells assessed as late apoptotic or secondary necrotic cells at 10 uM after 24 hrs by measuring phosphatidylserine translocation using annexin V-FITC/propidium iodide staining by FACS (reference value: 2.2 %); format: functional
[9] = test system: Raji; assay: Cytotoxicity against human Raji cells assessed as cell growth inhibition after 7 days by trypan blue based microscopic analysis; format: functional
Procedure, shortened: (§6)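 Cells seeded at 2 × 10^3 cells/mL in culture medium with 1 nM–10 μM compound and cultured 7 days. HL60 and Raji were grown in RPMI 1640, K562 in F-12, UT-7 in IMDM with TPO 10 ng/mL; all media had 10% heat-inactivated FBS, 37 °C, 5% CO2. Viable trypan blue-excluding cells counted by hemacytometer; growth rate = viable treated/viable untreated. Means ± SD.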

[10] = test system: Raji; assay: Induction of myeloperoxidase expression in human Raji cells after 24 hrs by flow cytometry; format: functional
Procedure, shortened: (§7)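 Untreated cells seeded at 1 × 10^5 cells/mL and grown 24 h. Fixed/permeabilised with Cytofix/Cytoperm for 20 min on ice. Stained with mouse anti-MPO mAb (1% v/v) for 1 h at room temperature, then goat anti-mouse IgG-FITC (1% v/v) for 1 h in the dark. Basal intracellular MPO read by flow cytometry.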

[11] = test system: Raji; assay: Induction of apoptosis in human Raji cells assessed as early apoptotic cells at 10 uM after 24 hrs by measuring phosphatidylserine translocation using annexin V-FITC/propidium iodide staining by FACS (reference value: 3.7 %); format: functional
[12] = test system: HL-60; assay: Growth inhibition against human HL60 cells assessed as cell viability at 10 uM preincubated with N-acetyl-L-cysteine for 30 mins measured after 48 hrs by trypan blue based microscopic analysis; format: functional; procedure, shortened: as §1
[13] = test system: K562; assay: Cytotoxicity against human K562 cells assessed as cell growth inhibition at 10 uM after 7 days by trypan blue based microscopic analysis; format: functional; procedure, shortened: as §6
[14] = test system: Raji; assay: Growth inhibition against human Raji cells assessed as cell viability at 10 uM after 48 hrs by trypan blue based microscopic analysis in presence of superoxide dismutase; format: functional; procedure, shortened: as §5
[15] = test system: HL-60; assay: Induction of apoptosis in human HL60 cells assessed as intracellular caspase-3 activation after 48 hrs (reference value: 1.3 %); format: functional
[16] = test system: Raji; assay: Induction of apoptosis in human Raji cells assessed as necrotic cells at 10 uM after 12 hrs by measuring phosphatidylserine translocation using annexin V-FITC/propidium iodide staining by FACS (reference value: 3.4 %); format: functional
[17] = test system: Raji; assay: Induction of apoptosis in human Raji cells assessed as early apoptotic cells at 10 uM after 12 hrs by measuring phosphatidylserine translocation using annexin V-FITC/propidium iodide staining by FACS (reference value: 3.7 %); format: functional
[18] = test system: Raji; assay: Induction of apoptosis in human Raji cells assessed as late apoptotic or secondary necrotic cells at 10 uM after 6 hrs by measuring phosphatidylserine translocation using annexin V-FITC/propidium iodide staining by FACS (reference value: 2.2 %); format: functional
[19] = test system: HL-60; assay: Cell cycle arrest in human HL60 cells by assessed as accumulation at subG1 phase at 10 uM using propidium iodide staining by flow cytometry; format: functional; procedure, shortened: as §4
[20] = test system: HL-60; assay: Induction of myeloperoxidase expression in human HL60 cells after 24 hrs by flow cytometry; format: functional; procedure, shortened: as §7
[21] = test system: HL-60; assay: Cell cycle arrest in human HL60 cells by assessed as accumulation at subG1 phase at 10 uM using propidium iodide staining by flow cytometry in presence of superoxide dismutase and catalase; format: functional; procedure, shortened: as §4
[22] = test system: Raji; assay: Growth inhibition against human Raji cells assessed as cell viability at 10 uM after 24 hrs by trypan blue based microscopic analysis; format: functional
[23] = test system: HL-60; assay: Growth inhibition against human HL60 cells assessed as cell viability at 10 uM after 48 hrs by trypan blue based microscopic analysis in presence of superoxide dismutase and catalase; format: functional; procedure, shortened: as §5
[24] = test system: Raji; assay: Induction of intracellular reactive oxygen species production in human Raji cells at 10 uM after 1 to 3 hrs by flow cytometry; format: functional, cell-based; procedure, shortened: as §3
[25] = test system: Raji; assay: Induction of apoptosis in human Raji cells assessed as early apoptotic cells at 10 uM after 6 hrs by measuring phosphatidylserine translocation using annexin V-FITC/propidium iodide staining by FACS (reference value: 3.7 %); format: functional
[26] = test system: K562; assay: Induction of 67 kDa laminin receptor expression in human K562 cells after 24 hrs by flow cytometry analysis; format: functional, cell-based; procedure, shortened: as §2
[27] = test system: UT7; assay: Cytotoxicity against human UT7 cells assessed as cell growth inhibition at 10 uM after 7 days by trypan blue based microscopic analysis; format: functional; procedure, shortened: as §6
[28] = test system: Raji; assay: Induction of apoptosis in human Raji cells assessed as intracellular caspase-3 activation after 24 hrs (reference value: 3.4 %); format: functional
[29] = test system: HL-60; assay: Growth inhibition against human HL60 cells assessed as cell viability at 10 uM after 48 hrs by trypan blue based microscopic analysis in presence of superoxide dismutase; format: functional; procedure, shortened: as §5
[30] = test system: Raji; assay: Induction of apoptosis in human Raji cells assessed as necrotic cells at 10 uM after 6 hrs by measuring phosphatidylserine translocation using annexin V-FITC/propidium iodide staining by FACS (reference value: 3.4 %); format: functional
[31] = test system: Raji; assay: Induction of apoptosis in human Raji cells assessed as necrotic cells at 10 uM after 24 hrs by measuring phosphatidylserine translocation using annexin V-FITC/propidium iodide staining by FACS (reference value: 3.4 %); format: functional
[32] = test system: K562; assay: Induction of myeloperoxidase expression in human K562 cells after 24 hrs by flow cytometry; format: functional; procedure, shortened: as §7
[33] = test system: HL-60; assay: Growth inhibition against human HL60 cells assessed as cell viability at 10 uM after 24 hrs by trypan blue based microscopic analysis; format: functional
[34] = test system: HL-60; assay: Induction of apoptosis in human HL60 cells assessed as intracellular caspase-3 activation after 24 hrs (reference value: 1.3 %); format: functional
[35] = test system: HL-60; assay: Cytotoxicity against human HL60 cells assessed as cell growth inhibition after 7 days by trypan blue based microscopic analysis; format: functional; procedure, shortened: as §6
[36] = test system: Raji; assay: Induction of apoptosis in human Raji cells assessed as necrotic cells at 10 uM by measuring phosphatidylserine translocation using annexin V-FITC/propidium iodide staining by FACS; format: functional, cell-based; conditions: TDE = time-dependent effect
[37] = test system: Raji; assay: Induction of apoptosis in human Raji cells assessed as intracellular caspase-3 activation after 48 hrs (reference value: 3.4 %); format: functional
[38] = test system: Raji; assay: Cell cycle arrest in human Raji cells by assessed as accumulation at subG1 phase at 10 uM using propidium iodide staining by flow cytometry; format: functional; procedure, shortened: as §4
[39] = test system: Raji; assay: Growth inhibition against human Raji cells assessed as cell viability at 10 uM after 48 hrs by trypan blue based microscopic analysis in presence of catalase; format: functional; procedure, shortened: as §5
[40] = test system: Raji; assay: Growth inhibition against human Raji cells assessed as cell viability at 10 uM after 48 hrs by trypan blue based microscopic analysis in presence of superoxide dismutase and catalase; format: functional; procedure, shortened: as §5

SMILES: O=C(O[C@@H]1Cc2c(O)cc(O)cc2O[C@@H]1c1cc(O)c(O)c(O)c1)c1cc(O)c(O)c(O)c1 [EPIGALOCATECHIN GALLATE]
- growth inhibition (GI) [1]: Active
- Activity [2]: Active
- Activity [3]: inactive
- Activity [4]: 5.9%
- growth inhibition (GI) [5]: Active
- Activity [6]: inactive
- Activity [7]: 7.8%
- Activity [8]: 13%
- growth inhibition (GI) [9]: Dose-dependent effect
- Activity [10]: 4.5%
- Activity [11]: 8.5%
- growth inhibition (GI) [12]: Active
- growth inhibition (GI) [13]: inactive
- growth inhibition (GI) [14]: Active
- Activity [15]: 4.2%
- Activity [16]: 6.7%
- Activity [17]: 7.7%
- Activity [18]: 4.5%
- Activity [19]: 45.9%
- Activity [20]: 49.2%
- Activity [21]: 2.6%
- Activity [22]: Active
- growth inhibition (GI) [23]: inactive
- Activity [24]: inactive
- Activity [25]: 5.1%
- Activity [26]: Active
- growth inhibition (GI) [27]: inactive
- Activity [28]: 3.5%
- growth inhibition (GI) [29]: Active
- Activity [30]: 5.3%
- Activity [31]: 14.9%
- Activity [32]: 14.3%
- Activity [33]: Active
- Activity [34]: 2.7%
- growth inhibition (GI) [35]: Dose-dependent effect
- Activity [36]: tde
- Activity [37]: 5.4%
- Activity [38]: 3.8%
- growth inhibition (GI) [39]: Active
- growth inhibition (GI) [40]: inactive

From ChEMBL document CHEMBL1772988, “(-)-Epigallocatechin-3-O-gallate induces nonapoptotic cell death in leukemia cells independent of the 67 kDa laminin receptor” (2011)
